# An excerpt weighted towards active compounds, which were near 1.9% of everything screened.
# RanGTP-Imp inh: inhibitors of RanGTP-importin-beta interaction, primary screen, biochemical, FRET, CFP-Ran, YFP-importin-beta, homogeneous; cell-free CFP-Ran/YFP-importin-beta FRET ratio; inhibition, % (no concentration beside the values); actives 1.1% (n = 300,000); AID 2216;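 active = more than half of the replicate wells show a fall in the fluorescence ratio signal beyond about 16%, limit read from the data, passing the limit was not always enough; inconclusive = exactly half of the replicate wells pass the set limit; inactive = fewer than half of replicates pass the limit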;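 also: 0% = DMSO wells and 100% = Ran loaded with GDP instead of GTP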
# Hck Nef HTS: inhibitors of human Hck kinase activated by Nef. P08631. Recombinant Hck-YEEI plus Nef, Z-Lyte FRET kinase assay. inhibition, % at 20 µM. actives 0.68% (n = 220,000);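 active = Hck-Nef kinase inhibition above about 50%, limit read from the data; inactive = inhibition below that limit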;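 also: 0% = DMSO with Hck plus Nef and 100% = Hck alone without Nef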
# Runt-SMMHC FRET: blocks binding of human RUNX1 Runt domain to CBFb-SMMHC; AID 1434; actives 0.74% (n = 220,000); Cerulean-Runt/Venus-CBFb-SMMHC FRET ratio 530/480, 1 h; Q01196+Q13951; inhibition, % at 20 µM;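 active = mean inhibition across duplicate retests at 20 µM reaching about 50%, limit read from the data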;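 also: 0% = DMSO wells and 100% = wells with excess untagged CBFb-SMMHC; inhibitors lower the FRET ratio by blocking Runt binding to CBFb-SMMHC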
# Target sequence (Q01196 whole entry, looked up, the tested form may be a part): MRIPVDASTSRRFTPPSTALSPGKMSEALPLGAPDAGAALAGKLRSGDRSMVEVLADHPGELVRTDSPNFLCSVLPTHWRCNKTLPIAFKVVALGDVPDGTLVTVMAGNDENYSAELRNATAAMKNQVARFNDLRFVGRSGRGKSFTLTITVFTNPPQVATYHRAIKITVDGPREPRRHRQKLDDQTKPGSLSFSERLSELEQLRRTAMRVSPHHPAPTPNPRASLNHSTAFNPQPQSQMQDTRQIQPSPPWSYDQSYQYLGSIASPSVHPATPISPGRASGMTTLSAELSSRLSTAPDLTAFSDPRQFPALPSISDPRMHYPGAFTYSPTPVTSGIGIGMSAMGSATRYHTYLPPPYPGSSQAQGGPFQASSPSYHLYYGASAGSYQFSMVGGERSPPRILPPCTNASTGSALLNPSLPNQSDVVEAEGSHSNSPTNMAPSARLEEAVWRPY
# Target sequence (Q13951 whole entry, looked up, the tested form may be a part): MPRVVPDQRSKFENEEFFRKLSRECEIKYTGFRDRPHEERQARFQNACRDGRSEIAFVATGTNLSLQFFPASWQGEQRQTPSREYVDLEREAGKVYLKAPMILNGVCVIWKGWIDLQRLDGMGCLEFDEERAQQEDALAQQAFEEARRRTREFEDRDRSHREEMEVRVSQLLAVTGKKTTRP
# Runt-CBFb FRET: inhibitors of human RUNX1 Runt domain binding to CBFb; Cerulean-Runt/Venus-CBFb FRET ratio 530/480, 1 h; AID 1496; Q01196+Q13951; inhibition, % at 20 µM; actives 0.46% (n = 220,000);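 active = inhibition over about 50% at 20 µM in the single-dose screen, limit read from the data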;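 also: 0% = DMSO wells and 100% = excess unlabeled CBFb competitor control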
#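 Assay system: Cerulean-Runt domain fusion protein, energy donor; Signal: fluorescence energy transfer, 422 nm excitation, 530/480 nm emission; Timing: 1 h compound exposure, room temperature; Control set: unlabeled CBFb; Medium: Tris buffer pH 7.5 with salts and BSA; Compound: single test concentration of 20 µM, 1% DMSO final; Probe or stimulus: Venus-CBFb 100 nM.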
# TbHK1 inh: blocks Trypanosoma brucei hexokinase 1 activity; recombinant TbHK1, G6PDH-coupled NADH A340; inhibition, % at 10 µM; actives 0.11% (n = 220,000); AID 1430;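 active = inhibition of 50% or more in the single-dose primary screen; inactive = inhibition below 50%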
# YIC counter: counter-screen YIC FRET for RanGTP-importin-beta inhibitors; IC50, µM; actives 40% (n = 1,000); shares compounds with RanGTP-Imp inh; Purified YIC probe, intramolecular FRET ratio YFP/CFP; AID 435026;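 active = fitted half-maximal inhibitory concentration no more than tenfold above the top dose tested; inconclusive = flat fit with 30 to 70% activity, or poor fit; inactive = half-maximal concentration beyond tenfold above the top dose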
# * marks the source's active call; other numbers are inactive results; ? = inconclusive; nt = not tested or not shown.
SMILES,RanGTP-Imp inh,Hck Nef HTS,Runt-SMMHC FRET,Runt-CBFb FRET,TbHK1 inh,YIC counter
O=C(NC1CC1)c1ccc(CS(=O)c2ccc(Br)cc2)o1 (stereo not drawn),-0.3,nt,nt,nt,nt,nt
CC(C)CCNC(=O)C(c1ccco1)N(Cc1ccccc1)C(=O)c1snc(C(N)=O)c1N (stereo not drawn),30.1*,3.7,5.6,-3.5,-2.3,>50
CCOC(=O)C1CCN(C(=O)COC(=O)c2ccc3[nH]c4c(c3c2)CCCC4)CC1,19.3*,nt,nt,nt,nt,>50
S=C(NCc1ccco1)Nc1cccc(Cl)c1Cl,-0.4,20.9,1.0,2.6,-2.7,nt
N#C/C(=C\c1ccc(O)c(Br)c1)C(=O)NCc1ccccc1,42.8*,6.4,134.0*,103.9*,-4.2,20*
COCCN1C=C(C(=O)OC)C(c2ccc(Cl)cc2)C(C(=O)OC)=C1,41.0*,74.6*,104.9*,93.8*,-5.6,13.2*
O=C(c1ccc(Cl)cc1[N+](=O)[O-])N(Cc1ccccc1)Cc1ccccc1,0.4,2.1,0.5,-1.1,8.5,nt
Nc1ccccc1C(=O)NNc1c2ccccc2nc2ccccc12,32.7*,22.7,7.2,3.4,-1.5,>50
CCC(C)OC(=O)C[N+](C)(C)CCOC1CC2CCC1(C)C2(C)C (stereo not drawn),22.4*,19.3,-1.9,-0.2,15.1,>50
CCC(=O)N[C@@H]1CC(C(C)(C)NC(=O)CC)CC=C1C (stereo partly drawn),1.5,3.1,-0.6,-2.4,3.1,nt
CCN(CC)c1ccc(/C=N/NC(=O)c2c(Cl)cnn2C)c(O)c1,22.1*,11.4,82.6*,73.7*,38.2,4.05*
Clc1ccc(-c2nnc(SCc3nc4ccccc4[nH]3)o2)c(Cl)c1,32.4*,-10.7,2.0,-0.3,1.8,>50
COc1ccc(-n2c(N)c(C(=O)NCc3ccco3)c3nc4ccccc4nc32)cc1OC,17.1*,13.3,15.0,-0.2,-9.0,33.4*
CCN(CC)S(=O)(=O)c1ccc(NC(=O)c2cccc3c2C(=O)N(CCOC)C3)cc1,18.5*,2.3,7.7,-5.1,-10.3,>50
Cc1ccc(C(=O)Nc2ncc(Cc3ccc(F)cc3)s2)o1,27.7*,0.0,2.9,-2.5,-13.2,>50
COc1ccc(S(=O)Cc2ccc(C(=O)NC3CC3)o2)cc1 (stereo not drawn),39.4*,nt,nt,nt,nt,>50
CCCCNC(=O)c1cc2c(=O)n3cccc(C)c3nc2n1C,nt,nt,19.3,5.1,nt,nt
Cc1c(S(=O)(=O)N2CCCC(C(=O)O)C2)cnn1C (stereo not drawn),21.9*,18.1,-1.0,0.5,-12.0,>50
CCCCOc1ccc(C2OC34CCCCC3C(C#N)(C#N)C2(C#N)C(=N)O4)cc1 (stereo not drawn),-1.7,-0.7,12.8,24.8,-5.3,nt
O=C(CN1C(=O)/C(=C/c2ccc(F)cc2)SC1=S)NC1CCS(=O)(=O)C1 (stereo not drawn),1.4,nt,nt,nt,nt,nt
Cc1nnc(SC(C)C(=O)Nc2ccc3ccccc3c2)[nH]c1=O (stereo not drawn),3.2,nt,nt,nt,nt,nt
CC(C)(C(=O)O)c1ccc([C@H](O)CCCN2CCC(C(O)(c3ccccc3)c3ccccc3)CC2)cc1,-0.2,nt,nt,nt,nt,nt
Nc1c(C(=O)NCc2ccccc2)c2nc3ccccc3nc2n1-c1ccc2c(c1)OCO2,35.3*,27.3,6.2,-7.8,-11.6,11.3*
COc1cc(C)ccc1OCCOc1c(C)cc(Cl)cc1Cl,-1.4,3.3,0.2,-2.3,-7.4,nt
Cc1ccc(C(C(=O)NCc2ccccc2)N(Cc2ccco2)C(=O)c2snc(C(N)=O)c2N)o1 (stereo not drawn),-2.2,nt,nt,nt,nt,nt
Cn1c(N)c(C(=O)COC(=O)C2(c3ccc(F)cc3)CCCC2)c(=O)n(C)c1=O,21.8*,-6.1,-1.2,-4.4,-4.6,>50
CC(C)S(=O)(=O)c1nsc2nc(=O)c(/C=C3\C=Nc4ccccc43)c(N)n12,30.5*,1.7,79.8*,35.4,-5.5,9.72*
CCOc1ncccc1C(=O)NCc1ccc(OC)c(OC)c1,-1.0,6.4,-0.4,1.7,-1.6,nt
COc1cc(C2CC(=O)C3=C(C2)Nc2ncnn2C3c2cccs2)cc(OC)c1OC (stereo not drawn),3.9,13.7,31.5,26.5,-23.3,nt

# Compound activity deposited in PubChem BioAssay by several laboratories.
